Compound activity from PubChem BioAssay.
697 NFkB inh – lowers PMA/ionomycin-induced NF-kB signal in 697 B cells. AID 435022. 697 B-cell NF-kB luciferase reporter, 16 h. actives 0.33% (n = 330,000). inhibition, % at 4 µM; in the data active = inhibition above about 35%
IMP-1 inh-1 – blocks Pseudomonas aeruginosa IMP-1 metallo-beta-lactamase; purified IMP-1, nitrocefin hydrolysis, epi-absorbance fluorescence; inhibition, % at 5.6 µM; actives 0.45% (n = 290,000);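 active = inhibition above the mean plus 3 SD of all compounds in the same screening run, cut at about 4.5% in these data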;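 note: 0% = IMP-1 with DMSO and 100% = DMSO wells lacking enzyme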
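System: purified IMP-1 / Input: IMP-1 dispensed at 0.2 nM / Medium: 50 mM HEPES pH 7.1, 50 µM ZnSO4, 0.05% Brij 35 / Timing: 15 min enzyme–compound preincubation, then 25 min nitrocefin reaction, 25 °C / Technique: plate fluorescence quenching by hydrolysis product, ex 480/em 530 nm / Repeats: singlicate testing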
Jurkat NFkB inh – inhibitors of the PMA/ionomycin-induced NF-kB reporter in Jurkat cells | PMA/ionomycin-induced NF-kB luciferase reporter, luminescence | inhibition, % at 4 µM | actives 0.53% (n = 330,000) | AID 435003; in the data active = inhibition above about 50%
aSyn UTR inh – 5' untranslated region of α-synuclein, MLPCN primary screen; alpha-synuclein 5'UTR reporter, inhibitor activity; inhibition, % (tested at 7.5 µM); actives 0.82% (n = 300,000); in the data active = inhibition above about 60%;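 note: H4 neuroglioblastoma cells stably carrying SNCA 5'UTR luciferase fusion; 0% = DMSO wells and 100% = positive control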
VIM-2 inh – inhibitors of Pseudomonas aeruginosa VIM-2 metallo-beta-lactamase; purified VIM-2, nitrocefin hydrolysis, epi-absorbance fluorescence; inhibition, % at 5.6 µM; actives 0.89% (n = 290,000);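 active = inhibition above the mean of all tested compounds plus 3 SD, cutoff set per screening run, cut at about 7.5% in these data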;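 note: red hydrolysis product quenches plate fluorescence so inhibitors raise well fluorescence; 0% = enzyme with DMSO and 100% = DMSO without enzyme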
Mdm2 MdmX PPI – disrupts the human Mdm2-MdmX interaction. O15151+Q00987. SaOS-2 split-luciferase Mdm2/MdmX complementation, luminescence. inhibition, % at 8 µM. actives 3% (n = 330,000);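 active = inhibition of at least 50% at 8 µM in the primary screen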
IMP-1 inh-2 – blocks IMP-1 metallo-beta-lactamase in VIM-2 selectivity screen; 1,300 tested, under 10 active; inhibition, % at 5.6 µM; purified IMP-1, nitrocefin hydrolysis, epi-absorbance fluorescence; shares compounds with VIM-2 inh; call rule not given here;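 note: 0% = enzyme with vehicle and 100% = vehicle without enzyme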
VIM-2 FRET ctr – VIM-2 FRET inhibition, artifact counter-screen | purified VIM-2, CCF2 FRET substrate hydrolysis | inhibition, % at 5.6 µM | shares compounds with VIM-2 inh | AID 1857 | actives 23% (n = 1,300);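 active = inhibition above the mean of all tested compounds plus 3 SD, cut at about 19% in these data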;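 note: 0% = VIM-2 plus DMSO and 100% = no enzyme wells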
TEM-1 inh – TEM-1 inhibition, counter-screen for VIM-2 inhibitors. actives 3% (n = 1,300). inhibition, % at 5.6 µM. AID 1866. shares compounds with VIM-2 inh. Purified TEM-1, nitrocefin hydrolysis, epi-absorbance fluorescence;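 active = inhibition above that campaign's mean inhibition plus 3 SD, cut at about 0.46% in these data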;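 note: 0% = TEM-1 with DMSO and 100% = TEM-1 with 100 µM potassium clavulanate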
Target sequence (P62593 whole entry, looked up): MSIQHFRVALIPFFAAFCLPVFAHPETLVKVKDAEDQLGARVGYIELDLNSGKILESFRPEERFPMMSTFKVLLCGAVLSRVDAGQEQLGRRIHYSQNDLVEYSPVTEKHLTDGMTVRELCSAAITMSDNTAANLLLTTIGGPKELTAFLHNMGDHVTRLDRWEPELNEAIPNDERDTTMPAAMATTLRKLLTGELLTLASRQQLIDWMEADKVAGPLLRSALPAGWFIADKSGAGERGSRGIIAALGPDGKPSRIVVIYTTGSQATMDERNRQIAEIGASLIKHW
VIM-2 confirm 2 – confirmation of P. aeruginosa VIM-2 metallo-beta-lactamase inhibitors | shares compounds with VIM-2 inh | purified VIM-2, nitrocefin hydrolysis, epi-absorbance | inhibition, % at 5.6 µM | actives 96% (n = 1,300) | AID 2187;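 active = inhibition of the VIM-2 beta-lactamase enzyme above about 11% from the earlier first-round screen, limit read from the data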;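 note: 0% = VIM-2 with DMSO and 100% = buffer wells without enzyme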
Starred values were filed as active, the others as inactive; · = no result shown. The list is not random: actives were taken first. Their share in the collection is about 4.7%.

SMILES	697 NFkB inh	IMP-1 inh-1	Jurkat NFkB inh	aSyn UTR inh	VIM-2 inh	Mdm2 MdmX PPI	IMP-1 inh-2	VIM-2 FRET ctr	TEM-1 inh	VIM-2 confirm 2
CN1C(=O)/C(=C2\SC(N3CCCCCC3)=NC2=O)c2ccccc21	-18.2	-2.5	-35.4	-153.2	12.8*	-18.3	-3.6	-7.0	-8.9	26.5*
COc1cccc(-n2c(CCn3nc(C)c([N+](=O)[O-])c3C)n[nH]c2=S)c1	20.4	-2.6	13.3	-14.5	13.8*	-1.2	-2.8	37.6*	-4.5	25.0*
COc1ccc(S(=O)(=O)n2nc(-c3cc(OC)c(OC)c(OC)c3)cc2N)cc1OC	9.7	-3.3	4.5	·	-1.5	28.6	·	·	·	·
COc1ccc(C2C(C(=O)c3cccs3)=C(O)C(=O)N2c2nnc(C)s2)cc1OC (stereo unspecified)	22.2	0.6	5.2	11.6	26.9*	-11.3	3.4	-12.0	5.5*	8.8*
O=C(c1ccccc1)N1N=C(c2ccccc2)CC1c1ccccc1O (stereo unspecified)	-10.7	-1.9	-6.8	-12.2	-1.8	16.6	·	·	·	·
CCN(CC)CCCNC(=O)c1cc2nc3c(c(C(F)(F)F)n2n1)CCc1ccccc1-3	9.3	-2.7	-8.5	-18.6	13.4*	17.1	-3.1	1.4	-3.5	15.4*
COc1cc(/C=N/N2CCN(Cc3ccc(C)cc3)CC2)cc(OC)c1O	6.2	-7.8	0.9	-1.8	21.7*	19.6	-5.7	-7.7	-8.6	31.8*
Nc1ccc2c(c1)C(=O)c1ccccc1-2	18.9	·	-21.4	-13.6	·	32.2	·	·	·	·
Cn1c2ccccc2c(=O)c2cc(C#Cc3ccccn3)ccc21	-61.9	-3.0	-98.7	-127.0	13.8*	-146.3	-2.2	-8.2	-5.2	16.6*
C=CCSc1nnc2nc3c(nn12)c1cc(C)ccc1n3CC=C	-16.8	-3.1	-9.8	18.1	14.7*	1.0	-2.3	2.8	-4.7	19.3*
COc1cccc(CNC(=O)c2cc(C3CC3)nc3c2cnn3C(C)C)c1	10.2	·	-2.3	·	·	20.7	·	·	·	·
CCC(=O)c1ccc(OCC(=O)OCC(=O)N2CCc3ccccc32)cc1	16.0	·	5.2	7.6	·	22.7	·	·	·	·
O=C(O)CCC(=O)N1CCN(c2ccc(C(=O)c3ccc(F)cc3)cc2)CC1	3.4	-2.1	0.2	-11.4	15.9*	11.8	-3.3	0.5	-5.8	6.5
CSc1cccc(NC(=O)CN(C)S(=O)(=O)c2cnc[nH]2)c1	-6.4	-0.2	-1.5	16.3	-2.6	4.6	·	·	·	·
CNC(=O)CSc1nnc(NC(=O)C2CC(=O)N(c3ccccc3OC)C2)s1 (stereo unspecified)	14.1	-2.8	20.7	3.1	32.8*	22.5	-3.6	-0.5	-4.0	-0.5
CCCn1cc(CN2CCCC(C(=O)c3ccc4c(c3)OCO4)C2)c(C)n1 (stereo unspecified)	2.0	-3.0	8.5	-4.9	-4.3	-8.0	·	·	·	·
O=C(c1ccccc1)c1ccc(N2CCNCC2)cc1	·	-3.4	·	·	18.2*	·	-2.9	-3.7	-3.8	45.6*
CC(=O)NCc1ccc(-c2nc3ccccc3s2)cc1	-173.8	-1.6	-148.2	-37.7	0.1	-201.1	·	·	·	·
O=c1[nH]c(SCc2n[nH]c(=S)n2-c2ccccc2)nc2ccccc12	4.7	-3.0	-3.9	6.7	28.0*	-0.3	-0.8	55.1*	-0.3	40.2*
Cc1cccc(C(=O)Nc2sc(-c3ccccc3)cc2C(=O)O)c1	-68.5	-2.3	-40.1	-180.4	-1.7	-67.3	·	·	·	·
O=C(N/N=C/c1cccc([N+](=O)[O-])c1)c1cccs1	-33.6	-4.3	-27.7	-84.2	-4.4	-2.3	·	·	·	·
CCN(CC)CCNC(=O)c1cc2c(-c3cccc(OC)c3)nn(C)c2s1	-6.2	-1.9	-33.3	-48.0	13.8*	-21.2	-2.0	3.8	-4.4	22.6*
O=C(CN1C(=O)NC2(CCCC2)C1=O)OCCOc1cccc(Br)c1	13.7	·	7.8	4.6	·	21.0	·	·	·	·
C=CCNC(=S)Nc1ccccc1-c1nnc2n1CCCCC2	6.8	-2.7	11.5	0.6	-1.6	12.7	·	·	·	·
O=C(CN1C(=O)NC2(CCCCCC2)C1=O)N1CCN(c2ccccc2)CC1	0.7	·	-3.5	·	·	2.2	·	·	·	·
SMILES	697 NFkB inh	IMP-1 inh-1	Jurkat NFkB inh	aSyn UTR inh	VIM-2 inh	Mdm2 MdmX PPI	IMP-1 inh-2	VIM-2 FRET ctr	TEM-1 inh	VIM-2 confirm 2
CN(C)S(=O)(=O)c1cccc(NC(=S)N/N=C/c2cccc(O)c2)c1	-0.6	-1.6	-5.1	0.5	18.1*	-47.5	-2.7	16.1	-7.5	14.1*
CCOC(=O)c1cnc2c(Cl)c(Cl)ccc2c1N1CCN(C)CC1	-22.4	1.5	5.4	12.4	15.3*	-3.6	-2.7	0.6	-9.1	24.0*
CC(C)Oc1ccc(Cn2c(-c3ccco3)n[nH]c2=S)cc1	1.0	-5.7	8.0	0.6	15.8*	11.2	-3.3	45.0*	-9.5	26.7*
CCc1nn2c(=O)cc(COc3ccc(NC(=O)c4ccco4)cc3)nc2s1	4.9	-5.0	5.9	-10.5	-4.1	34.0	·	·	·	·
Fc1c(F)c(F)c(CSc2nc3ccccc3[nH]2)c(F)c1F	-8.9	-7.8	-22.8	-13.6	-6.7	-25.6	·	·	·	·
O=C(O)c1ccccc1/C=N/n1c(C2CCCCC2)n[nH]c1=S	12.5	-2.1	2.4	6.5	15.3*	13.5	-2.5	31.7*	-5.8	21.2*
C/C(=N\NC(=O)c1nnn(-c2nonc2N)c1CSc1ccccc1)c1ccco1	-19.0	-4.1	0.1	-2.8	-5.5	23.5	·	·	·	·
O=C(Nc1cccc(F)c1)C1CCN(C(=O)NCc2ccccc2)CC1	7.1	-0.7	3.1	6.9	-1.4	30.8	·	·	·	·
CCN(CC)CCC(=O)Nc1cccc2c1C(=O)c1ccccc1C2=O	0.5	-0.6	-20.3	-5.0	33.4*	46.1	-1.7	-1.2	-8.5	45.2*
Nc1nc(NCCCN2CCOCC2)nc(Nc2cccc(Cl)c2)c1[N+](=O)[O-]	-1.7	-0.5	-5.3	42.5	28.8*	29.2	-3.4	0.1	-7.1	49.5*
COc1ccc(S(=O)(=O)N2CCCCCC2)cc1NC(=O)CN1C(=O)CNC1=O	19.1	·	-4.7	·	·	15.7	·	·	·	·
